Bioassay records (PubChem)
CHRM4 agonist = CHRM4 agonism in calcium assay; P08173; CHO-K1 hM4/Gqi5, Fluo-8 calcium fluorescence; vehicle 0%, full acetylcholine response 100%; activation, % at 3 µM; 360,000 compounds, 0.14% hits;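 active = activation above the run mean over all test wells plus 3 SD, cut at about 32% in these data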;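 note: peak over basal fluorescence ratio per well then scaled between controls; 0% = DMSO wells and 100% = acetylcholine at EC100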
M4 antag = antagonists of human muscarinic M4 receptor (CHRM4); P08173; CHO-hM4 cells, ACh EC80, Fluo-8 calcium fluorescence; inhibition, % at 3 µM; 360,000 compounds, 0.73% hits; AID 624125;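 active = inhibition above its plate's cutoff, the mean inhibition of sample wells plus 3 SD, cut at about 27% in these data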;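 note: 0% = acetylcholine EC80 with DMSO and 100% = DMSO without agonist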
CHRM4 PAM = CHRM4 positive allosteric modulation | P08173 | CHO-K1 hM4/Gqi5, Fluo-8 calcium fluorescence, ACh EC20; 0% = ACh EC20, 100% = maximal ACh | activation, % at 3 µM | 360,000 compounds, 0.4% hits | AID 624126;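 active = activation above its plate's cutoff, the mean activation of sample wells plus 3 SD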
M5 ag = CHRM5 agonism in calcium assay | P08912 | CHO-K1 hM5 cells, Fluo-8 calcium fluorescence; 0% DMSO wells, 100% maximal acetylcholine response | activation, % at 3 µM | 360,000 compounds, 0.19% hits | AID 624037;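 active = activation above the run's mean over test compounds plus 3 SD, cut at about 23% in these data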;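 note: signal is peak over basal fluorescence ratio across the kinetic read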
Target sequence (P08912 whole entry, looked up): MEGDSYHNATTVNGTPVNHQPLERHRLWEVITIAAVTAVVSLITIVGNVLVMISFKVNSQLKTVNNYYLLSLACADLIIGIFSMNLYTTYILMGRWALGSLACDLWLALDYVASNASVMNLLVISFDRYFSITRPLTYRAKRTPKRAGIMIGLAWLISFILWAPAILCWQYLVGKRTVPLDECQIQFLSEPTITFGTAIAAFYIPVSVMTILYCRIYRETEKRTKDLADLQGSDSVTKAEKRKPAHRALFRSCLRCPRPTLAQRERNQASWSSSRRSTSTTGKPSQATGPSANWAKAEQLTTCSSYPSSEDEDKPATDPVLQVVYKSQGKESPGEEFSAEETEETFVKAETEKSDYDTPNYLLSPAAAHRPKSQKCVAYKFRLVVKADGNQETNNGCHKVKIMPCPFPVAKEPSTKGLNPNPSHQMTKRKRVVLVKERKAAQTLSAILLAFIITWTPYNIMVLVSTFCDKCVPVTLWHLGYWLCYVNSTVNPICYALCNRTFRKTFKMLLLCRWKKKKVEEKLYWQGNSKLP
M5 PAM = potentiates acetylcholine response at human M5 receptor; P08912; CHO-K1 hM5, Fluo-8 calcium, ACh EC20 PAM; 0% = ACh EC20, 100% = ACh EC100; activation, % at 3 µM; 360,000 compounds, 0.3% hits; AID 624038;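 active = activation above the run cutoff, the mean activation of all test compounds plus 3 SD, cut at about 18% in these data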
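system = human M5 receptor in CHO-K1 cells | reagent = EC20 acetylcholine as agonist stimulus | compound dosing = single-point, 3 µM nominal | incubation = Fluo-8 loading 80 min at 37 °C plus 30 min room temperature | detection = Fluo-8 calcium dye fluorescence, kinetic read | benchmarks = low control EC20 acetylcholine (0%), high control EC100 acetylcholine (100%)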
CHRM5 antagonist = antagonists of human muscarinic M5 receptor (CHRM5) | P08912 | CHO-hM5 cells, Fluo-8 calcium fluorescence, ACh EC80 | inhibition, % at 3 µM | 360,000 compounds, 0.59% hits | AID 624040;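 active = inhibition above a per-plate cutoff, the mean of that plate's test compounds plus 3 SD, cut at about 27% in these data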;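 note: 0% = acetylcholine EC80 with DMSO and 100% = DMSO without agonist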
Numbers without * were called inactive. In the library only some 1.8% were active in any assay of this set; here they are far more common.

How did CC(C)Cn1c(N)c(C(=O)COC(=O)/C=C/c2cccs2)c(=O)n(C)c1=O do in these assays?
CHRM4 agonist: 14.1; M4 antag: 12.1; CHRM4 PAM: -22.5; M5 ag: 8.0; M5 PAM: -13.6; CHRM5 antagonist: 15.8

Results for Cc1ccccc1NS(=O)(=O)c1ccc2c(c1)NC(=O)CO2 ?
CHRM4 agonist: 2.1; M4 antag: -6.0; CHRM4 PAM: 4.7; M5 ag: 0.2; M5 PAM: 1.4; CHRM5 antagonist: 3.7

What do the screens show for `CCOC(=O)C(=CN=C(N)Nc1nc2ccccc2o1)C(=O)OCC`?
CHRM4 agonist: 0.2; M4 antag: -1.6; CHRM4 PAM: 20.5*; M5 ag: -1.9; M5 PAM: -4.1; CHRM5 antagonist: -5.7

Results for O=C(Nc1ccc(Oc2ccccc2)cc1)c1ccc2sc([C@H]3C[C@H](O)[C@@H](CO)O3)nc2c1 ?
CHRM4 agonist: 9.3; M4 antag: 28.2*; CHRM4 PAM: -1.7; M5 ag: 4.1; M5 PAM: -2.6; CHRM5 antagonist: 7.6

What do the screens show for `Cc1ccc(-c2c[nH]c(=S)n2-c2ccccc2F)cc1`?
CHRM4 agonist: -0.6; M4 antag: 4.3; CHRM4 PAM: -6.0; M5 ag: -8.8; M5 PAM: 11.8; CHRM5 antagonist: 0.2

What do the screens show for `C=Cc1cccc(NC(=O)COc2ccccc2)c1`?
CHRM4 agonist: -0.2; M4 antag: 0.2; CHRM4 PAM: 17.6; M5 ag: -2.7; M5 PAM: 18.4*; CHRM5 antagonist: 10.5

What do the screens show for `CC(=O)CSc1ncnc2sc3c(c12)CCC(C)C3` (stereo unspecified)?
CHRM4 agonist: -1.0; M4 antag: -13.9; CHRM4 PAM: 22.7*; M5 ag: -7.9; M5 PAM: 11.4; CHRM5 antagonist: -8.2

How did O=C(CCCN1C(=O)c2ccccc2C1=O)Nc1ccc(S(=O)(=O)N2CCCCC2)cc1 do in these assays?
CHRM4 agonist: 12.9; M4 antag: -20.4; CHRM4 PAM: 4.7; M5 ag: 1.7; M5 PAM: 3.2; CHRM5 antagonist: -6.9

Results for Cc1nnc(SCc2c(Cl)cccc2[N+](=O)[O-])s1 ?
CHRM4 agonist: 2.4; M4 antag: -4.5; CHRM4 PAM: 13.4; M5 ag: 7.8; M5 PAM: 20.3*; CHRM5 antagonist: 1.7

How did Cc1ccc(CNC(=O)COC(=O)c2ccc(S(=O)(=O)N3CCCC3)cc2)cc1 do in these assays?
CHRM4 agonist: 2.4; M4 antag: -0.4; CHRM4 PAM: 1.8; M5 ag: -7.8; M5 PAM: 22.4*; CHRM5 antagonist: 2.4

How did Cc1ccc(C(=O)C2CCN(C(=S)NCCCOC(C)C)CC2)cc1 do in these assays?
CHRM4 agonist: 3.8; M4 antag: -16.5; CHRM4 PAM: 5.9; M5 ag: 7.4; M5 PAM: 22.9*; CHRM5 antagonist: -16.6

Results for CCOc1cc(CNCCc2ccc(S(N)(=O)=O)cc2)ccc1OCc1ccc(Cl)cc1 ?
CHRM4 agonist: 29.3; M4 antag: 42.0*; CHRM4 PAM: -10.9; M5 ag: 1.5; M5 PAM: -10.4; CHRM5 antagonist: 25.7

Results for CC(=O)Nc1cccc(NC(=O)CSc2nccn2Cc2ccccc2)c1 ?
CHRM4 agonist: 11.5; M4 antag: 3.6; CHRM4 PAM: -6.1; M5 ag: 2.2; M5 PAM: -11.0; CHRM5 antagonist: 16.6

How did O=C1NC(Cc2ccc(O)cc2)c2nc3ccc(F)cc3c(=O)n2-c2cc3ccccc3cc21 (stereo unspecified) do in these assays?
CHRM4 agonist: 19.7; M4 antag: 14.2; CHRM4 PAM: -10.6; M5 ag: 3.0; M5 PAM: -9.9; CHRM5 antagonist: 2.5

What do the screens show for `C=CCn1c(C)cc(C(=O)CSc2nc3ccccc3c(=O)[nH]2)c1C`?
CHRM4 agonist: 21.1; M4 antag: 6.4; CHRM4 PAM: -11.7; M5 ag: 2.9; M5 PAM: -28.6; CHRM5 antagonist: 22.4

How did O=C(O)c1cccc(NC(=O)c2ccccc2)c1 do in these assays?
CHRM4 agonist: -0.1; M4 antag: 14.5; CHRM4 PAM: -3.4; M5 ag: -2.4; M5 PAM: -1.7; CHRM5 antagonist: 3.2

How did CCC1(c2ccc(F)cc2)NC(=O)N(CC(=O)Nc2ccc(N3CCCCC3)cc2)C1=O (stereo unspecified) do in these assays?
CHRM4 agonist: 20.6; M4 antag: 2.2; CHRM4 PAM: -2.9; M5 ag: 26.9*; M5 PAM: 6.4; CHRM5 antagonist: 5.0

How did CCCCOC(=O)C1=C(C)NC(=O)NC1c1ccc(OC)cc1 (stereo unspecified) do in these assays?
CHRM4 agonist: 0.6; M4 antag: -6.5; CHRM4 PAM: 1.1; M5 ag: -1.8; M5 PAM: 18.1*; CHRM5 antagonist: -8.6

Results for CCCCNC(=O)C1C(c2ccc(OC)cc2)=Nc2ccccc2N1C(=O)c1ccncc1 (stereo unspecified) ?
CHRM4 agonist: 1.0; M4 antag: 7.7; CHRM4 PAM: -5.2; M5 ag: -1.8; M5 PAM: -4.7; CHRM5 antagonist: 13.5

How did c1ccc(CC2CCN(C3=Nc4cccc5cccc3c45)CC2)cc1 do in these assays?
CHRM4 agonist: 7.0; M4 antag: 27.2*; CHRM4 PAM: -18.1; M5 ag: -13.2; M5 PAM: -28.1; CHRM5 antagonist: 17.2

What do the screens show for `COc1ccc(S(N)(=O)=O)cc1C(N)=O`?
CHRM4 agonist: 0.9; M4 antag: -1.4; CHRM4 PAM: 17.3; M5 ag: 0.1; M5 PAM: 0.8; CHRM5 antagonist: -1.9

Results for O=C(O)CCn1ccc2cc(S(=O)(=O)N3CCCCCC3)ccc21 ?
CHRM4 agonist: -0.1; M4 antag: -3.5; CHRM4 PAM: 4.0; M5 ag: -1.0; M5 PAM: 19.0*; CHRM5 antagonist: -9.8

How did COc1ccc(C=C(C(C)=O)C(=O)c2ccccc2)cc1 do in these assays?
CHRM4 agonist: 0.6; M4 antag: 12.8; CHRM4 PAM: -2.9; M5 ag: -6.4; M5 PAM: -1.5; CHRM5 antagonist: 7.8

What do the screens show for `Cc1oc(C(=O)O)cc1COc1ccccc1Cl`?
CHRM4 agonist: 1.5; M4 antag: -1.0; CHRM4 PAM: 11.3; M5 ag: 29.7*; M5 PAM: 41.8*; CHRM5 antagonist: 6.3

Results for COc1ncccc1C(=O)Nc1c(-c2ccccc2)[nH][nH]c1=O ?
CHRM4 agonist: 2.8; M4 antag: 39.1*; CHRM4 PAM: 0.8; M5 ag: 0.7; M5 PAM: -6.0; CHRM5 antagonist: 11.4
